Shown are actives, neighbours in structure and some others; about 2.6% of the full set was active somewhere.
SENP7 block: blocks the human protease SENP7. Q9BQF6. recombinant SENP7, Z-RLRGG-aminoluciferin luminescence, 40 min. inhibition, % at 5 µM. hit rate 1.5% among 330,000. AID 434973;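 active = inhibition above about 50% at the single test dose, limit read from the data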
Target sequence (Q9BQF6 706-1050 limits assumed): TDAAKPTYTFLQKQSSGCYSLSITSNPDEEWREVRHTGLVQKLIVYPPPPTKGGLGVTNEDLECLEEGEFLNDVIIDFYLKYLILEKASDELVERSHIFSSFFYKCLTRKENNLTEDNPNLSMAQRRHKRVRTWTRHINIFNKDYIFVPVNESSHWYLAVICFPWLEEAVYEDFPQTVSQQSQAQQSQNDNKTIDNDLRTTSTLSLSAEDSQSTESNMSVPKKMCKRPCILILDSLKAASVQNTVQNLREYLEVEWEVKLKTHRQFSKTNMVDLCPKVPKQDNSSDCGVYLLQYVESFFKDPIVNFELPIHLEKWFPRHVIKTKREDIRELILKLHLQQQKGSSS
SENP6 inh: SENP6 protease inhibition | AID 2599 | inhibition, % at 10 µM | Recombinant SENP6 catalytic domain, aminoluciferin luminescence | hit rate 1.8% among 330,000;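 active = inhibition above about 50% at the single tested dose, limit read from the data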
Platelet DG rel: platelet dense granule release activity | hit rate 0.22% among 300,000 | inhibition, %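 (compounds screened at 7.5 µM in platelet-rich plasma)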 | human platelet-rich plasma, SFLLRN dense granule ATP release, luminescence;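 active = mean replicate score, as percent of positive control, at or above 50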
SENP8 block-1: blocks the human protease SENP8; purified SENP8, Z-RLRGG-aminoluciferin cleavage, luminescence; Q96LD8; hit rate 1.2% among 330,000; inhibition, % at 10 µM; in the data active = inhibition above about 50%
SENP8 block-2: SENP8 (human) protease inhibition | Q96LD8 | hit rate 0.64% among 360,000 | inhibition, % at 20 µM | recombinant SENP8, Nedd8 substrate fluorescence; in the data active = inhibition mostly above about 40%, no sharp cut-off; inactive = mostly below about 27%
SENP1 inh: inhibitors of human SENP1 SUMO protease catalytic domain; Q9P0U3; recombinant SENP1 catalytic domain, CyPet-SUMO1-YPet FRET cleavage; inhibition, % at 10 µM; hit rate 0.21% among 360,000; AID 624204;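 active = inhibition at least 30% at 10 µM, raw YFP signal under a set limit, fluorescence ratio 0.5 to 1.5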
Target sequence (Q9P0U3 419-644 limits assumed): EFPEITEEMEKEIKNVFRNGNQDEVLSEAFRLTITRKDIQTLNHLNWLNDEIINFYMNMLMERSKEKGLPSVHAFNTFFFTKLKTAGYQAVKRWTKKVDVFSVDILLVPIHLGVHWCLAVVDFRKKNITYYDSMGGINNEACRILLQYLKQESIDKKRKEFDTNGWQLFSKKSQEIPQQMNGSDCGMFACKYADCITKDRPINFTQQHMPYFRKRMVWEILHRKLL
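material = recombinant human SENP1 catalytic domain, His6-tagged | quantity = 20 pM enzyme | reagent = 25 nM SUMO1 FRET substrate | compound dosing = 10 µM single point, 0.5% DMSO | timing = 50 min enzyme reaction, room temperature, light-protected | detection = FRET, CFP and YFP emission | control set = no-enzyme low, enzyme-DMSO high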
SENP1 inh conf: SENP1 (human) inhibition, single concentration confirmation; shares compounds with SENP1 inh; recombinant SENP1, CyPet-SUMO1-YPet FRET cleavage; inhibition, % at 10 µM; hit rate 34% among 520; in the data active = inhibition mostly above about 35%, no sharp cut-off; inactive = mostly below about 32%
SENP1 kin conf: SENP1 (human) inhibition, kinetic confirmation; hit rate 26% among 520; recombinant SENP1, CyPet-SUMO1-YPet FRET kinetic cleavage; shares compounds with SENP1 inh; inhibition, % at 10 µM; in the data active = inhibition mostly above about 32%, no sharp cut-off; inactive = mostly below about 29%
Of the large screens only hits and unclear results are named; the others gave an inactive call (follow-up assays come after a bar, where shown).

Cc1ccc(CS(=O)(=O)c2ccccc2-c2nnc(-c3ccc(Cl)cc3)o2)cc1	none
Cn1cc(Cl)c(C(=O)NNC(=S)NCc2ccco2)n1	none
Nc1nc2ncccc2cc1C(=O)NC1CCCCC1	none (no result: SENP7 block, SENP6 inh, Platelet DG rel, SENP8 block-1)
CCn1c(/C=C/c2cc(Br)ccc2O)nc2ccccc2c1=O	SENP1 inh 78 | SENP1 inh conf 36 | SENP1 kin conf inactive
Clc1ccc(-c2nnc(-c3cccnc3)o2)cc1	none
C=CCOCCN1C(=O)C2C(c3ccccc3)C=CC(c3ccccc3)C2C1=O (stereo not given)	SENP1 inh 66 | SENP1 inh conf 76 | SENP1 kin conf 61
O=C(NC[C@@H]1CCCO1)c1cccc2c1C(=O)c1ccc(N3CCOCC3)cc1S2(=O)=O	SENP1 inh 76 (no result: Platelet DG rel) | SENP1 inh conf 64 | SENP1 kin conf 41
O=C1CN(C(=O)c2ccc(Cl)c([N+](=O)[O-])c2)c2ccccc2N1	none
O=[N+]([O-])c1cc(/C=N\Nc2nc(-c3ccccc3)cs2)ccc1O	none
Cc1cc(N2CCN(c3nc(-c4ccc([N+](=O)[O-])cc4)cs3)CC2)c2ccccc2n1	SENP1 inh 45 | SENP1 inh conf inactive | SENP1 kin conf inactive
Cc1ccc(S(=O)(=O)Nc2ccsc2C#N)cc1	none
Cc1nc2ccc(NS(=O)(=O)c3c(F)cccc3F)cc2s1	SENP1 inh 52 (no result: Platelet DG rel) | SENP1 inh conf inactive | SENP1 kin conf 25
O=S(=O)(c1ccc(Br)s1)N1CCNCC1	none
COC(=O)CSc1nc2cc(C)ccc2cc1C#N	SENP1 inh 62 | SENP1 inh conf inactive | SENP1 kin conf inactive
Nc1n[nH]c(N)c1N=Nc1cccc(F)c1	none
COCCNC(=O)C(=O)Nc1cc2c3c(c1)CCC(=O)N3CCC2	none
COc1ccc(/C=N/Nc2ncc(-c3ccccc3)cn2)c(OC)c1	none
N#Cc1c(NC(=O)C2CC2)sc2c1CCCCC2	none
O=C(NCc1ccc2c(c1)OCO2)c1ccccc1	none
O=C(Cc1ccccc1)N/N=C/c1cc2c(cc1Cl)OCO2	none
COc1ccc(C=C2C(=O)OC(C)(C)OC2=O)cc1OC	none
CC(C)(C)CN1CCC(Oc2cccc(C(=O)N3CCC[C@H]3CO)c2)CC1	none
c1ccc(CCc2ccccc2-c2nc(-c3ccccn3)no2)cc1	none
Cc1ccc(Nc2nnc(SCC3CCCCO3)s2)cc1 (stereo not given)	none
O=C1C2=C(SCCS2)C(=O)N1CCCO	SENP1 inh 54 | SENP1 inh conf 48 | SENP1 kin conf inactive
CCOC(=O)c1ccc(NCn2c(=O)oc3ccccc32)cc1	SENP1 inh 54 | SENP1 inh conf inactive | SENP1 kin conf inactive
Cc1ccc(C)c(N(C(=O)CNC(=O)c2ccco2)C(C(=O)NC2CCCC2)c2ccncc2)c1 (stereo not given)	none
COc1ccc2c(-c3ccccc3)cc(SCC(N)=O)nc2c1	SENP1 inh 30 | SENP1 inh conf inactive | SENP1 kin conf inactive
Cc1cc(C)c(C#N)c(SCC(=O)C2CC2)n1	none
Cc1cc(NC(=O)CSc2nc3ccccc3cc2C#N)no1	SENP1 inh 55 | SENP1 inh conf 60 | SENP1 kin conf 50
CC(NS(=O)(=O)c1ccc2c(c1)oc(=O)n2C)c1ccccc1 (stereo not given)	SENP1 inh 34 | SENP1 inh conf inactive | SENP1 kin conf inactive
Cn1c2ccccc2c2cc(C(=O)OCC(=O)N3CC(=O)Nc4ccccc43)sc21	SENP1 inh 35 | SENP1 inh conf inactive | SENP1 kin conf inactive
COc1ccc2c(C)cc(SCC(=O)N3CCOCC3)nc2c1	SENP1 inh 67 | SENP1 inh conf 50 | SENP1 kin conf 36
O=C(OCC#CCSc1nnc(-c2cccc3ccccc23)o1)c1cc2ccccc2o1	none (no result: Platelet DG rel)
COC(=O)C1=CC(C(=O)c2cccs2)=NN(c2ccc(OC)cc2)C1C(=O)OC (stereo not given)	SENP1 inh 61 | SENP1 inh conf 60 | SENP1 kin conf 39
CCCN(CCC)C(=O)Cn1c(=O)c2sccc2n2c(=S)sc(-c3ccccc3)c12	SENP1 inh 66 | SENP1 inh conf 47 | SENP1 kin conf inactive
NC(=O)CCC(C(=O)O)N1C(=O)c2ccc(O)cc2C1=O (stereo not given)	SENP1 inh 44 | SENP1 inh conf 37 | SENP1 kin conf inactive
Nc1cc2cccnc2cc1Cl	SENP1 inh 42 (no result: SENP7 block, SENP6 inh, Platelet DG rel, SENP8 block-1) | SENP1 inh conf inactive | SENP1 kin conf inactive
CC(=O)Nc1ccc(NS(=O)(=O)c2ccccc2)c2ccccc12	none
COc1ccc(NC(=O)CC#N)cc1OC	SENP1 inh 53 | SENP1 inh conf inactive | SENP1 kin conf inactive
Cc1cc(-c2cccs2)n[nH]1	none
c1ccc(-c2cn3nc(-c4ccccc4)c(-c4ccccc4)nc3n2)cc1	none
NC(=O)CCCn1c(C(=O)c2cc(Cl)c(N)c(Cl)c2)c2ccc([N+](=O)[O-])cc2[n+]1[O-]	SENP1 inh 30 | SENP1 inh conf inactive | SENP1 kin conf inactive
O=c1cc(O)c(-c2ccc(Cl)cc2)c(Cl)[nH]1	none
COc1ccc2nc(SCC(=O)Nc3cc(C)on3)c(C#N)cc2c1	SENP1 inh 48 | SENP1 inh conf inactive | SENP1 kin conf inactive
c1cncc(-c2nc3ccccc3s2)c1	none
C(=N\Nc1nc(-c2cccnc2)nc2ccccc12)/c1ccccc1	none
O=[N+]([O-])c1cc(C(F)(F)F)ccc1N1CCC(O)CC1	none
COCCNC(=O)c1cccc2c1C(=O)c1ccc(N3CCOCC3)cc1S2(=O)=O	SENP1 inh 73 (no result: Platelet DG rel) | SENP1 inh conf 58 | SENP1 kin conf 40
O=C(CSc1nnnn1-c1cccc(F)c1)NC1CC1	none (no result: Platelet DG rel)
NNC(=O)c1cc(-c2ccc(N)cc2)nc2ccc(Br)cc12	SENP1 inh 49 | SENP1 inh conf inactive | SENP1 kin conf inactive
C/C(=N\NC(=O)c1ccc(C)cc1C)c1ccc2c(c1)Nc1ccccc1S2	SENP1 inh 61 | SENP1 inh conf inactive | SENP1 kin conf inactive
COc1ccccc1-c1sc2cc3c(cc2c1C#Cc1cncn1C)OCO3	none (no result: Platelet DG rel)
COc1ccc(Nc2nnc(SCc3cc(=O)n4ccsc4n3)s2)cc1	SENP1 inh 31 | SENP1 inh conf 37 | SENP1 kin conf inactive
Cc1cc(C)c(S(=O)(=O)N2CC=C(c3ccccc3)CC2)c(C)c1	none
CCN(CC)c1nc2cc(C)ccc2cc1/C=C(\C#N)C(N)=O	SENP1 inh 79 | SENP1 inh conf 58 | SENP1 kin conf inactive
c1ccc(-c2nccc(-c3ccc4c(c3)OCO4)n2)cc1	none
Cc1ccc(-c2csc3nc(-c4ccncc4)[nH]c(=O)c23)cc1	SENP1 inh 43 | SENP1 inh conf 40 | SENP1 kin conf inactive
Cc1cnc(NC(=O)c2c(-c3ccccc3)noc2C)s1	none
